Measured values published in ChEMBL document CHEMBL1287768, “Synthesis and pharmacological characterization of 5-phenyl-2-[2-(1-piperidinylcarbonyl)phenyl]-2,3-dihydro-1H-pyrrolo[1,2-c]imidazol-1-ones: a new class of Neuropeptide S antagonists” (Bioorg Med Chem Lett, 2010).

Experiments:
Neuropeptide S receptor = target: T1, Neuropeptide S receptor (Homo sapiens, UniProt Q6W5P4); assay: Antagonist activity at human recombinant GPR154 receptor expressed in HEK293 cells assessed as inhibition of neuropeptide S-induced increase of intracellular calcium level by FLIPR assay; assay type: functional, cell-based
T1 sequence (Q6W5P4 whole entry): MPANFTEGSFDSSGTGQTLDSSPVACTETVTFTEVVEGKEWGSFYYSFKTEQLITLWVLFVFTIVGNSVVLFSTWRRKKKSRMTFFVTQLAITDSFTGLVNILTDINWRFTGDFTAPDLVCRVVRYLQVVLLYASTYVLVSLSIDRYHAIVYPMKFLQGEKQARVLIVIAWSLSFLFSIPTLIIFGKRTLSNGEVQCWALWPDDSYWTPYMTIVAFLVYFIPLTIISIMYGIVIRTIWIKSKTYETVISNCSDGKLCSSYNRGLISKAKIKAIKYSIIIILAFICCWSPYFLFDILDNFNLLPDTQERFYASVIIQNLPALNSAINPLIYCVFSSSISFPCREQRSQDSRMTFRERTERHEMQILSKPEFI
Method in brief: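 Transient expression of human GPR154 in HEK293; cells seeded 18.000/well, 24 h at 37 °C, 5% CO₂. Fluo-4-AM loading 1 h at 37 °C, HBSS wash. Calcium rise evoked by EC₈₀ Neuropeptide S, read by FLIPR; response normalised to 30 nM NPS maximum (max minus min RFU); pIC₅₀ by nonlinear regression.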

[1] = Bioavailability in rat at 1 mg/kg, po; assay type: ADME, organism-based; details: in vivo
Method in brief: (§1)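 Rat, single oral 1 mg/kg in 5% DMSO + 0.5% HPMC in water; blood sampled for clearance, half-life, distribution volume and oral bioavailability.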

Cytochrome P450 2D6 = Cytochrome P450 2D6 (Homo sapiens, UniProt P10635); assay: Inhibition of CYP2D6; assay type: ADME
Cytochrome P450 2D6, sequence (P10635 whole entry): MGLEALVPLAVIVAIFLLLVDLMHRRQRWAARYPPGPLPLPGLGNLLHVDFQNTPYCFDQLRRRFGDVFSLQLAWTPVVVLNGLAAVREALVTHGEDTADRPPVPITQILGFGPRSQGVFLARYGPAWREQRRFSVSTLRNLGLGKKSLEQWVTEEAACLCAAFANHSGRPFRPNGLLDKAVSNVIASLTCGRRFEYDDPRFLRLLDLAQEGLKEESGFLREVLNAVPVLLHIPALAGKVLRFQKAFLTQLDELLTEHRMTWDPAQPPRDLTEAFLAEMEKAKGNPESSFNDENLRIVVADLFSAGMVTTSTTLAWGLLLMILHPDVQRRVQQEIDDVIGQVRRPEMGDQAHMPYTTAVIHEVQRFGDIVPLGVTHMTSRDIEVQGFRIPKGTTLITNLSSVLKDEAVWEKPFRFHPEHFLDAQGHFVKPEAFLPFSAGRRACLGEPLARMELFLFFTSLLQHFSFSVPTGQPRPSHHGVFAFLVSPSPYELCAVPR

[2] = Ratio of drug level in brain to blood in rat at 1 mg/kg, po; assay type: ADME, organism-based; design: dose 1 mg/kg, route oral
Method in brief: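 Rats received a single oral dose of 1 mg/kg, formulated in 5% DMSO + 0.5% HPMC in water. Drug levels were measured in blood and brain, and the brain/blood ratio was calculated from them. The work followed European directive 86/609/EEC.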

Cytochrome P450 2C9 = Cytochrome P450 2C9 (Homo sapiens, UniProt P11712); assay: Inhibition of CYP2C9; assay type: ADME
Cytochrome P450 2C9, sequence (P11712 whole entry): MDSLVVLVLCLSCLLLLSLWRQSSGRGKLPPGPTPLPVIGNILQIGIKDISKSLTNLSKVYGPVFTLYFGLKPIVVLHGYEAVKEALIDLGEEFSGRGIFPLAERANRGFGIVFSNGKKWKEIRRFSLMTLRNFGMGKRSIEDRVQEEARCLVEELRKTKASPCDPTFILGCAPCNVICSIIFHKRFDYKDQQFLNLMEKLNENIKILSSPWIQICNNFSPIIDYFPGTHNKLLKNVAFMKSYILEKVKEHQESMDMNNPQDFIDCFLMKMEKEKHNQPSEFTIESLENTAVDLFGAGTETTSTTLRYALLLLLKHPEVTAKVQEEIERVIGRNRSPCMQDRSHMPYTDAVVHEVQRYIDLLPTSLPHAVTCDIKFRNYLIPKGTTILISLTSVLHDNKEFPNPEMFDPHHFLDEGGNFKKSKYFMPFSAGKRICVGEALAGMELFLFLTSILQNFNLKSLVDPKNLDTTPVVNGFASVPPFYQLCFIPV

Liver microsomes [3] = assay: Intrinsic clearance in rat liver microsomes assessed per gram of protein; assay type: ADME, Microsome
Cytochrome P450 1A2 = target: T2, Cytochrome P450 1A2 (Homo sapiens, UniProt P05177); assay: Inhibition of CYP1A2; assay type: ADME
T2 sequence (P05177 whole entry): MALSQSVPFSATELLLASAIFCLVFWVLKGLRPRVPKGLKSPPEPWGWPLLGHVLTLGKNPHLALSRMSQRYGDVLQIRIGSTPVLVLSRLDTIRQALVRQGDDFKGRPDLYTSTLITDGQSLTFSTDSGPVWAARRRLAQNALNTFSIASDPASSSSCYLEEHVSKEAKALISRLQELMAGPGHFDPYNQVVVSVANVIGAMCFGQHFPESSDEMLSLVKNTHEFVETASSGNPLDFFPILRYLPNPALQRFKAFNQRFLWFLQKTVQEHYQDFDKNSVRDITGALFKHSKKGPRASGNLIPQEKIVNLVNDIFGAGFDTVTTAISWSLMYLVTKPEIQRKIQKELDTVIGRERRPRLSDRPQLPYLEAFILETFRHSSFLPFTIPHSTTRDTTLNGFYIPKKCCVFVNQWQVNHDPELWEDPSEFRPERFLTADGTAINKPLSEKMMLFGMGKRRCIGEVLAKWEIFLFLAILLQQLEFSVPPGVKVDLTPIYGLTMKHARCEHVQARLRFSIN

Cytochrome P450 2C19 = Cytochrome P450 2C19 (Homo sapiens, UniProt P33261); assay: Inhibition of CYP2C19; assay type: ADME
Cytochrome P450 2C19, sequence (P33261 whole entry): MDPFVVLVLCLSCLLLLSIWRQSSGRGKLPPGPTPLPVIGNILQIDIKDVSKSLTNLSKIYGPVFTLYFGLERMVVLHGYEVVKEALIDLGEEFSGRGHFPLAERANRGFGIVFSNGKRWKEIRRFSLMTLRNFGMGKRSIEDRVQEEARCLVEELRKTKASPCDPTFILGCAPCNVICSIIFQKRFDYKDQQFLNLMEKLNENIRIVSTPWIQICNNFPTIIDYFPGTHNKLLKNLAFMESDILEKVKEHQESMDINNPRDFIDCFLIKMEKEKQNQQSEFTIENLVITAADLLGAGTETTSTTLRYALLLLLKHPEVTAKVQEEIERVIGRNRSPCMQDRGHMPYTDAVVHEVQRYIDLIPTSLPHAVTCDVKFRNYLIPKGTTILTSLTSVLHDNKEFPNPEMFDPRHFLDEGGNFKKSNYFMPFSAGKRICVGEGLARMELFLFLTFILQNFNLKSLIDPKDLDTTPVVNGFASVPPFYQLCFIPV

[4] = Half life in rat at 1 mg/kg, po; assay type: ADME, organism-based; design: dose 1 mg/kg, route oral; details: in vivo; method in brief: as §1
Cytochrome P450 3A4 = Cytochrome P450 3A4 (Homo sapiens, UniProt P08684); assay: Inhibition of CYP3A4; assay type: ADME
Cytochrome P450 3A4, sequence (P08684 whole entry): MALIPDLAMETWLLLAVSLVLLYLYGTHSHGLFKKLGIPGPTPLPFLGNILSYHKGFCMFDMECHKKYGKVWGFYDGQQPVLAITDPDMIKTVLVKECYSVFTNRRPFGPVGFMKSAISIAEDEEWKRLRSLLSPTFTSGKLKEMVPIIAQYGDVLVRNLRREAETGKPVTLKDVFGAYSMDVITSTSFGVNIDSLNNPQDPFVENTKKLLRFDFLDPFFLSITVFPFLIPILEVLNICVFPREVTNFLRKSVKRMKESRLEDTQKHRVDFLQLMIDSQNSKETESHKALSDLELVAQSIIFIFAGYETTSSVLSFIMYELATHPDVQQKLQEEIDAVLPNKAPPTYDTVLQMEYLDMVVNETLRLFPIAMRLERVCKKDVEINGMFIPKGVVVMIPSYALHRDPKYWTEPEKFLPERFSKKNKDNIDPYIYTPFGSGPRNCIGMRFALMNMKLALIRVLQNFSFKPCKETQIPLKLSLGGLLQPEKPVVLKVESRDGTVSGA

Rattus norvegicus = assay: Volume of distribution in rat at 1 mg/kg, po; assay type: ADME, organism-based; design: dose 1 mg/kg, route oral; details: in vivo; method in brief: as §1
[5] = Clearance in rat blood at 1 mg/kg, po; assay type: ADME, organism-based; design: dose 1 mg/kg, route oral; method in brief: as §1
Liver microsomes [6] = assay: Intrinsic clearance in human liver microsomes assessed per gram of protein; assay type: ADME, Microsome

For `O=C(Nc1ccccc1C(=O)N1CCCCC1)c1ccc(-c2ccccc2)[nH]1`, the IC50 (Neuropeptide S receptor) was over 5010 nM.
For `O=C(Nc1ccccc1C(=O)N1CCCCC1)c1ccc(-c2ccccc2)o1`, the IC50 (Neuropeptide S receptor) was 31.6 nM.
With `O=C(Nc1ccccc1C(=O)N1CCCCC1)c1ccc(-c2ccccc2)s1` the IC50 (Neuropeptide S receptor) was 794 nM.
`O=C(NCc1ccccc1)N1CCN2C(=O)OC(c3ccccc3)(c3ccccc3)C2C1` (stereo unspecified) showed an IC50 (Neuropeptide S receptor) of 2 nM.
`O=C(c1ccccc1N1CCCn2c(ccc2-c2ccccc2)C1=O)N1CCCCC1` gave an IC50 (Neuropeptide S receptor) of over 5010 nM.
`O=C(c1ccccc1N1Cn2c(ccc2-c2ccccc2)C1=O)N1CCCCC1` gave a bioavailability [1] of 1%, an IC50 (Cytochrome P450 2D6) of over 5000 nM and a Kp [2] of 0.3. For the same compound, the IC50 (Cytochrome P450 2C9) was over 5000 nM, the CL (Liver microsomes [3]) was 26.3 mL/min/g and the IC50 (Cytochrome P450 1A2) was over 5000 nM. It also gave an IC50 (Cytochrome P450 2C19) of over 5000 nM, a half-life [4] of 42 min and an IC50 (Neuropeptide S receptor) of 10 nM. The IC50 (Cytochrome P450 3A4) was over 5000 nM, the Vd (Rattus norvegicus) was 2.4 L/kg and the CL/F [5] was 69 mL/min/kg. The CL (Liver microsomes [6]) was 6.9 mL/min/g.
Compound `O=C(Nc1ccccc1C(=O)N1CCCCC1)c1cccc(-c2ccccc2)n1` has an IC50 (Neuropeptide S receptor) of 20 nM.
In the case of `O=C(Nc1ccccc1C(=O)N1CCCCC1)c1cccc(-c2ccccc2)c1`, the IC50 (Neuropeptide S receptor) is reported as 251 nM.
In the case of `O=C(c1ccccc1N1CCn2c(ccc2-c2ccccc2)C1=O)N1CCCCC1`, the IC50 (Neuropeptide S receptor) is reported as over 5010 nM.
